# Measured values taken from ChEMBL document CHEMBL1124553, “Brain-specific chemical delivery systems for beta-lactam antibiotics. In vitro and in vivo studies of some dihydropyridine and dihydroisoquinoline derivatives of benzylpenicillin in rats” (J Med Chem, 1989).
# Key:
# [1] = Half-life for disappearance of compound from dog whole blood; type: ADME, organism-based, Canis lupus familiaris
# Summary of the method: (§1)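 Freshly collected whole blood, or 10% w/v brain homogenate in pH 7.4 phosphate buffer (ionic strength 0.15), was prewarmed to 37 °C. Compound was spiked from an 8 mM DMSO stock to 40 µM final. Timed samples were quenched in 8% DMSO/acetonitrile, centrifuged, filtered and analyzed by reversed-phase C8 HPLC with UV detection. K came from linear regression of log peak height versus time, with t1/2 derived from it. Values are mean ± SE of three determinations in different animal samples.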
# [2] = Half-life for disappearance of compound from human whole blood; type: ADME, organism-based; summary of the method: as §1
# [3] = Half-life for disappearance of compound from rabbit 10% brain homogenate; type: ADME, Oryctolagus cuniculus; summary of the method: as §1
# [4] = Half-life for disappearance of compound from rabbit whole blood; type: ADME, organism-based, Oryctolagus cuniculus; summary of the method: as §1
# [5] = Half-life for disappearance of compound from rat 10% brain homogenate; type: ADME; summary of the method: as §1
# [6] = species: Canis familiaris; assay: Pseudo first-order rate constant (K) for disappearance of compound from dog whole blood; type: ADME, organism-based, Canis lupus familiaris; summary of the method: as §1
# [7] = species: Homo sapiens; assay: Pseudo first-order rate constant (K) for disappearance of compound from human whole blood; type: ADME, organism-based; summary of the method: as §1
# [8] = species: Oryctolagus cuniculus; assay: Pseudo first-order rate constant (K) for disappearance of compound from rabbit 10% brain homogenate; type: ADME
# Summary of the method: (§2)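 Freshly collected whole blood (rat trunk blood; rabbit) or 10% w/v brain homogenate made in pH 7.4 phosphate buffer (μ = 0.15), prewarmed to 37 °C. Compound added from 8 mM DMSO stock to a final 40 μM. Timed 0.3 mL samples were quenched in 8% DMSO/acetonitrile, centrifuged, filtered and analysed by reversed-phase C8 HPLC-UV. K came from linear regression of log peak height versus time; n=3 animal samples.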
# [9] = species: Oryctolagus cuniculus; assay: Pseudo first-order rate constant (K) for disappearance of compound from rabbit whole blood; type: ADME, organism-based; summary of the method: as §2
# [10] = species: Rattus norvegicus; assay: Pseudo first-order rate constant (K) for disappearance of compound from rat 10% brain homogenate; type: ADME; summary of the method: as §2
# [11] = Half-life for disappearance of compound from rat whole blood; type: ADME, organism-based; summary of the method: as §1
# [12] = Pseudo first-order rate constant (K) for disappearance of compound from rat whole blood; type: ADME, tissue-based; summary of the method: as §2
# [13] = tested on: Rattus norvegicus; assay: Concentration of compound in rat blood after intravenous injection of 20 mg/kg benzyl-penicillin after 1 min; type: functional, organism-based; parameters: dose 20 mg/kg
# Summary of the method: (§3)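 Male Sprague-Dawley rats (200-250 g), conscious, received 60 µmol/kg (equimolar to 20 mg/kg benzylpenicillin) by tail-vein injection. Benzylpenicillin K was given in water/ethanol/propylene glycol, and the delivery systems in ethanol:propylene glycol 7:3, at 20 mg/mL. Rats were decapitated at set times (4-6 per point), with trunk blood heparinized and brain, kidney, liver and lung frozen. Benzylpenicillin was measured by disk microbioassay (Bacillus subtilis ATCC 6633) after >5-volume sterile-water dilution or homogenization, against matrix calibration curves; assay limit 0.05 µg/mL.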
# [14] = tested on: Rattus norvegicus; assay: Concentration of compound in rat blood after intravenous injection of 20 mg/kg benzyl-penicillin after 10 min; type: functional, organism-based; parameters: dose 20 mg/kg; summary of the method: as §3
# [15] = tested on: Rattus norvegicus; assay: Concentration of compound in rat blood after intravenous injection of 20 mg/kg benzyl-penicillin after 20 min; type: functional, organism-based; parameters: dose 20 mg/kg; summary of the method: as §3
# [16] = tested on: Rattus norvegicus; assay: Concentration of compound in rat blood after intravenous injection of 20 mg/kg benzyl-penicillin after 3 min; type: functional, organism-based; parameters: dose 20 mg/kg; summary of the method: as §3
# [17] = tested on: Rattus norvegicus; assay: Concentration of compound in rat blood after intravenous injection of 20 mg/kg benzyl-penicillin after 5 min; type: functional, organism-based; parameters: dose 20 mg/kg; summary of the method: as §3
# [18] = tested on: Rattus norvegicus; assay: Concentration of compound in rat brain after intravenous injection of 20 mg/kg benzyl-penicillin after 1 min; type: functional, organism-based; parameters: dose 20 mg/kg; summary of the method: as §3
# [19] = tested on: Rattus norvegicus; assay: Concentration of compound in rat brain after intravenous injection of 20 mg/kg benzyl-penicillin after 3 min; type: functional, organism-based; parameters: dose 20 mg/kg; summary of the method: as §3
# [20] = tested on: Rattus norvegicus; assay: Concentration of compound in rat brain after intravenous injection of 20 mg/kg benzyl-penicillin after 60 min;Below detection limit.; type: functional, organism-based; parameters: dose 20 mg/kg; summary of the method: as §3
# [21] = tested on: Rattus norvegicus; assay: Concentration of compound in rat blood after intravenous injection of 20 mg/kg benzyl-penicillin after 40 min; type: functional, organism-based; parameters: dose 20 mg/kg; summary of the method: as §3
# [22] = tested on: Rattus norvegicus; assay: Concentration of compound in rat blood after intravenous injection of 20 mg/kg benzyl-penicillin after 60 min; type: functional, organism-based; parameters: dose 20 mg/kg; summary of the method: as §3
# [23] = tested on: Rattus norvegicus; assay: Concentration of compound in rat brain after intravenous injection of 20 mg/kg benzyl-penicillin after 10 min; type: functional, organism-based; parameters: dose 20 mg/kg; summary of the method: as §3
# [24] = tested on: Rattus norvegicus; assay: Concentration of compound in rat brain after intravenous injection of 20 mg/kg benzyl-penicillin after 20 min;Below detection limit.; type: functional, organism-based; parameters: dose 20 mg/kg; summary of the method: as §3
# [25] = tested on: Rattus norvegicus; assay: Concentration of compound in rat brain after intravenous injection of 20 mg/kg benzyl-penicillin after 40 min;Below detection limit.; type: functional, organism-based; parameters: dose 20 mg/kg; summary of the method: as §3
# [26] = tested on: Rattus norvegicus; assay: Concentration of compound in rat brain after intravenous injection of 20 mg/kg benzyl-penicillin after 5 min; type: functional, organism-based; parameters: dose 20 mg/kg; summary of the method: as §3
SMILES,half-life [1] [min],half-life [2] [min],half-life [3] [min],half-life [4] [min],half-life [5] [min],K [6] [min⁻¹],K [7] [min⁻¹],K [8] [min⁻¹],K [9] [min⁻¹],K [10] [min⁻¹],half-life [11] [min],K [12] [min⁻¹],Concentration [13] [µg/mL],Concentration [14] [µg/mL],Concentration [15] [µg/mL],Concentration [16] [µg/mL],Concentration [17] [µg/mL],Concentration [18] [µg/mL],Concentration [19] [µg/mL],also measured
CN1C=CCC(C(=O)OCOC(=O)C2N3C(=O)C(NC(=O)Cc4ccccc4)C3SC2(C)C)=C1 (stereo not given),3.6,15.9,4.3,0.8,0.6,0.213,0.045,0.166,0.949,1.357,,,,,,,,,,
CN1C=c2ccccc2=C(C(=O)NCCOC(=O)C2N3C(=O)C(NC(=O)Cc4ccccc4)C3SC2(C)C)C1 (stereo not given),11.4,,,,28.3,0.062,,,,0.025,0.6,1.083,6.6,1.2,0.2,3,2.5,0.2,0.2,
C[n+]1cc(C(=O)NCCOC(=O)C2N3C(=O)C(NC(=O)Cc4ccccc4)C3SC2(C)C)c2ccccc2c1.[I-] (stereo not given),13.5,,,,73.4,0.051,,,,0.01,6,0.115,,,,,,,,
CN1C=CCC(C(=O)NCCOC(=O)C2N3C(=O)C(NC(=O)Cc4ccccc4)C3SC2(C)C)=C1 (stereo not given),5.7,19.4,4.6,1.3,5.7,0.123,0.037,0.152,0.553,0.125,0.3,2.712,5,4.9,0.8,7.3,3.8,0.2,0.3,Concentration [20]: Below limit of detection; Concentration [21]: 0.3 µg/mL; Concentration [22]: 0.2 µg/mL; Concentration [23]: 0.1 µg/mL; Concentration [24]: Below limit of detection; Concentration [25]: Below limit of detection; Concentration [26]: 0.2 µg/mL
